Results reported in ChEMBL document CHEMBL2331234, “Novel analgesic/anti-inflammatory agents: 1,5-diarylpyrrole nitrooxyalkyl ethers and related compounds as cyclooxygenase-2 inhibiting nitric oxide donors” (J Med Chem, 2013).
Calls of active or inactive are those of the source. No cut-off for these calls is given here.

Tests used:
J774 = test: Selectivity index, ratio of IC50 for COX1 in mouse J774 cells […]; assay type: cell-based
[1] = target: T1, Prostaglandin G/H synthase 1 (Mus musculus, UniProt P22437); test: Inhibition of arachidonic acid-induced COX1 activity in mouse J774 cells assessed as decrease in PGE2 levels incubated for 15 mins prior to arachidonic acid-challenge measured after 30 mins by RIA; assay type: cell-based
T1 sequence (P22437 whole entry): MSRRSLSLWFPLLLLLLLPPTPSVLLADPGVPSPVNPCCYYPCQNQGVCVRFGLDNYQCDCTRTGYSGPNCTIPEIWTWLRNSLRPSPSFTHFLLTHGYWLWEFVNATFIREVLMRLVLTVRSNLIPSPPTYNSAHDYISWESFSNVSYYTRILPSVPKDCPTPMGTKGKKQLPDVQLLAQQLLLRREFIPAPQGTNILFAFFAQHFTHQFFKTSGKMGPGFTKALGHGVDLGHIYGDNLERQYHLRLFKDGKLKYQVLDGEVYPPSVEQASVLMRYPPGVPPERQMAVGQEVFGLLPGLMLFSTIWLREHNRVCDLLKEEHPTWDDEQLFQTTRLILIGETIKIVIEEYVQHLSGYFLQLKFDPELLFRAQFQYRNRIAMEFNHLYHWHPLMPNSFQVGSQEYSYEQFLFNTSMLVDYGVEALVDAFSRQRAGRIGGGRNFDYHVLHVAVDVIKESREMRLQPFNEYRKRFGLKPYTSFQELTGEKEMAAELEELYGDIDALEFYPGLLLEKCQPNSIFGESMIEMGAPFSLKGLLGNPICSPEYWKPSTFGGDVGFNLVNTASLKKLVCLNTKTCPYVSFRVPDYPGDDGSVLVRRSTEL
Summary of the method: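 Cells were in DMEM with 10% FBS and adhered for 2 h at 37 °C. They were pretreated with compound (10 µM; 0.1-1 µM where inhibition exceeded 50%) for 15 min, then given 15 µM arachidonic acid for 30 min at 37 °C. Supernatant PGE2 was measured by RIA. Triplicate wells were used and the mean of three experiments reported. IC50 came from a variable-slope sigmoidal fit.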

Rattus norvegicus [2] = test: Antiinflammatory activity in Sprague-Dawley/Wistar rat assessed as decrease in carrageenan-induced hyperalgesia at 20 mg/kg, po administered 4 hrs after carrageenan-challenge measured after 60 mins (reference value: 33.9 +/- 3.7 g); assay type: functional
Rattus norvegicus [3] = test: Antiinflammatory activity in Sprague-Dawley/Wistar rat assessed as decrease in carrageenan-induced hyperalgesia at 40 mg/kg, po administered 4 hrs after carrageenan-challenge measured after 60 mins (reference value: 33.9 +/- 3.7 g); assay type: functional
Rattus norvegicus [4] = test: Antiinflammatory activity in Sprague-Dawley/Wistar rat assessed as decrease in carrageenan-induced paw edema at 20 mg/kg, po administered 3 hrs 30 mins after carrageenan-challenge measured after 60 mins (reference value: 2.48 +/- 0.06 mL); assay type: functional
Rattus norvegicus [5] = test: Antiinflammatory activity in Sprague-Dawley/Wistar rat assessed as decrease in carrageenan-induced hyperalgesia at 20 mg/kg, po administered 4 hrs after carrageenan-challenge measured after 120 mins (reference value: 31.4 +/- 3.7 g); assay type: functional
Rattus norvegicus [6] = test: Antiinflammatory activity in Sprague-Dawley/Wistar rat assessed as decrease in carrageenan-induced hyperalgesia at 40 mg/kg, po administered 4 hrs after carrageenan-challenge measured after 30 mins (reference value: 34.8 +/- 3.0 g); assay type: functional
Mus musculus = test: Antinociceptive activity in po dosed Swiss albino mouse assessed as reduction in number of acetic acid-induced writhing counted 5 mins after acetic acid challenge counted for 10 mins; assay type: functional; conditions: read-out: MED
Summary of the method: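 Male Swiss albino mice (23-25 g) dosed orally, then given 0.6% acetic acid (10 mL/kg) ip. Stretching movements counted for 10 min, starting 5 min after the acetic acid. Control group received CMC. At least 7 mice/group; mean ± SEM, ANOVA with Fisher's PLSD.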

Rattus norvegicus [7] = test: Antiinflammatory activity in Sprague-Dawley/Wistar rat assessed as decrease in carrageenan-induced hyperalgesia at 40 mg/kg, po administered 4 hrs after carrageenan-challenge measured after 120 mins (reference value: 31.4 +/- 3.7 g); assay type: functional
Rattus norvegicus [8] = test: Antiinflammatory activity in Sprague-Dawley/Wistar rat assessed as decrease in carrageenan-induced paw edema at 40 mg/kg, po administered 3 hrs 30 mins after carrageenan-challenge measured after 60 mins (reference value: 2.48 +/- 0.06 mL); assay type: functional
Rattus norvegicus [9] = test: Antiinflammatory activity in Sprague-Dawley/Wistar rat assessed as decrease in carrageenan-induced hyperalgesia at 20 mg/kg, po administered 4 hrs after carrageenan-challenge measured after 30 mins (reference value: 34.8 +/- 3.0 g); assay type: functional
Aorta [10] = test: Vasorelaxant activity in Wistar rat endothelium-removed thoracic aortic rings assessed as reduction of KCl-induced vasoconstriction at 0.001 uM to 10 uM treated after KCl-challenge relative to control; assay type: functional
Summary of the method: (§1)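 Thoracic aortic rings from male Wistar rats (250-350 g), endothelium removed by rubbing; removal confirmed as <10% relaxation to ACh 10 µM in KCl 30 mM-contracted rings. Rings contracted with KCl 30 mM; at plateau, 3-fold increasing compound concentrations (1 nM-10 µM) added. Isometric tension recorded. Emax given as % of KCl tone; pIC50 as -log molar concentration halving that tone. 6-10 experiments; also run with ODQ 1 µM.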

Aorta [11] = test: Vasorelaxant activity in Wistar rat endothelium-removed thoracic aortic rings assessed as reduction of KCl-induced vasoconstriction treated after KCl-challenge; assay type: functional, tissue-based; summary of the method: as §1
Aorta [12] = test: Vasorelaxant activity in Wistar rat endothelium-removed thoracic aortic rings assessed as reduction of KCl-induced vasoconstriction at 0.001 uM to 10 uM treated after KCl-challenge in presence of guanylate cyclase inhibitor 1H-[1,2,4]-oxadiazolo[4,3-a]quinoxalin-1-one; assay type: functional, tissue-based
Summary of the method: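 Endothelium-denuded aortic rings from male Wistar rats (250-350 g) were preincubated with ODQ 1 µM. Rings were contracted with KCl 30 mM, then given 3-fold increasing concentrations from 1 nM to 10 µM. Emax is the % relaxation of KCl tone. pIC50 was calculated when efficacy reached 50%, from 6-10 experiments.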

[13] = target: T2, Prostaglandin G/H synthase 2 (Mus musculus, UniProt Q05769); test: Inhibition of Escherichia coli lipopolysaccharide-induced COX2 activity in mouse J774 cells assessed as decrease in PGE2 levels after 24 hrs by RIA; assay type: cell-based
T2 sequence (Q05769 whole entry): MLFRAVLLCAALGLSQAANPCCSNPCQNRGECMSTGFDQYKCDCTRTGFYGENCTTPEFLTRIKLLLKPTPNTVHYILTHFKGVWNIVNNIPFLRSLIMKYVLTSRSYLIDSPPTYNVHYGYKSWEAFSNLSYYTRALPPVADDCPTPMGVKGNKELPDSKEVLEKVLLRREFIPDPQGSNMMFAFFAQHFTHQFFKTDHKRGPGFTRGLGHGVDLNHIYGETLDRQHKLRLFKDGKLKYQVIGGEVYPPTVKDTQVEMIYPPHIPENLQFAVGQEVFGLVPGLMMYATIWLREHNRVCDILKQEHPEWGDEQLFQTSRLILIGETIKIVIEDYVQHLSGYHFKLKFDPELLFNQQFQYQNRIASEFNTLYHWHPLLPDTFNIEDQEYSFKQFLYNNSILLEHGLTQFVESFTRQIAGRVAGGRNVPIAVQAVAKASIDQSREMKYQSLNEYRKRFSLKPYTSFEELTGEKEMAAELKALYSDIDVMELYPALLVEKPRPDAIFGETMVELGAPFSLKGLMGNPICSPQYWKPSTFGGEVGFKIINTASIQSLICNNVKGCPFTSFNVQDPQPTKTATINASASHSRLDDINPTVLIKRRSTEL
Summary of the method: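 Adhered cells in DMEM/10% FBS were stimulated with E. coli LPS 10 µg/mL for 24 h with compound present at 0.01-10 µM. Supernatant PGE2 was measured by RIA. IC50 came from a variable-slope sigmoidal fit.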

SMILES	Ratio IC50 (J774)	IC50 [1]	Activity (Rattus norvegicus [2])	Activity (Rattus norvegicus [3])	Activity (Rattus norvegicus [4])	Activity (Rattus norvegicus [5])	Activity (Rattus norvegicus [6])	minimal effective dose (Mus musculus)	Activity (Rattus norvegicus [7])	Activity (Rattus norvegicus [8])	Activity (Rattus norvegicus [9])	Emax (Aorta [10])	IC50 (Aorta [11])	pIC50 (Aorta [11])	Activity (Aorta [12])	IC50 [13]	Activity (Aorta [11])
Cc1c(CCOCCO)cc(-c2ccc(S(C)(=O)=O)cc2)n1-c1ccc(F)c(F)c1	> 23.8	> 10 µM	46.7 g	55.2 g	2.16 mL	41.4 g	53.2 g	20 mg/kg	49.3 g	1.96 mL	43.6 g	inactive					
O=[N+]([O-])OCC(CO[N+](=O)[O-])O[N+](=O)[O-] [NITROGLYCERIN]												93%					
Cc1c(CCOCCCO[N+](=O)[O-])cc(-c2ccc(S(C)(=O)=O)cc2)n1-c1ccccc1	> 667	> 10 µM	51.6 g		1.8 mL	45.6 g		20 mg/kg			53.7 g	48%	≥ 10 µM	Dose-dependent effect	inactive		
Cc1c(CCOCCO[N+](=O)[O-])cc(-c2ccc(S(C)(=O)=O)cc2)n1-c1ccc(F)c(F)c1	> 10.9	> 10 µM	46.9 g	42.5 g	2.19 mL	38.8 g	49.5 g	20 mg/kg	35.3 g	2.1 mL	44.6 g		≥ 10 µM	Dose-dependent effect	inactive		
Cc1c(CCOCCO)cc(-c2ccc(S(C)(=O)=O)cc2)n1-c1cccc(F)c1	> 217	> 10 µM	48.6 g	45.3 g	2.46 mL	37.2 g	51.4 g	20 mg/kg	39.5 g	2.12 mL	46.9 g	inactive					
Cc1c(CCOCCCO)cc(-c2ccc(S(C)(=O)=O)cc2)n1-c1cccc(F)c1	15.4	3.7 µM										inactive				0.24 µM	
Cc1c(CCOCCCO)cc(-c2ccc(S(C)(=O)=O)cc2)n1-c1ccc(F)cc1	> 10.6	> 10 µM										inactive					
Cc1c(CCOCCO[N+](=O)[O-])cc(-c2ccc(S(C)(=O)=O)cc2)n1-c1ccccc1	> 588	> 10 µM	55.3 g		1.45 mL	48.7 g		10 mg/kg			54.2 g		6.03 µM		inactive		Dose-dependent effect
Cc1c(CCOCCO[N+](=O)[O-])cc(-c2ccc(S(C)(=O)=O)cc2)n1-c1cccc(F)c1	> 357	> 10 µM	40.7 g	41 g	2.16 mL	35.2 g	47.3 g	40 mg/kg	34.3 g	2.08 mL	43.9 g		4.79 µM	Dose-dependent effect	inactive	0.027 µM	
Cc1c(CCOCCCO[N+](=O)[O-])cc(-c2ccc(S(C)(=O)=O)cc2)n1-c1cccc(F)c1	126	2.9 µM										inactive				0.023 µM	
Cc1c(CCOCCCO)cc(-c2ccc(S(C)(=O)=O)cc2)n1-c1ccccc1	> 1.11	> 10 µM	50.3 g		1.86 mL	46.6 g		20 mg/kg			52.9 g	inactive				8.99 µM	
Cc1c(CCOCCCO[N+](=O)[O-])cc(-c2ccc(S(C)(=O)=O)cc2)n1-c1ccc(F)cc1	> 52.6	> 10 µM										inactive					
Cc1c(CCOCCO)cc(-c2ccc(S(C)(=O)=O)cc2)n1-c1ccccc1		> 10 µM	49.2 g		1.34 mL	37.8 g		10 mg/kg			56.6 g	inactive					
